The results in this text go back to ChEMBL document CHEMBL3784986, “Discovery and Characterization of Biased Allosteric Agonists of the Chemokine Receptor CXCR3” (J Med Chem, 2016).

Calls of active or inactive are those of the source. The calls are words filed in the database; no cut-off is given here.

Data set [1] concerns the target T1, C-X-C chemokine receptor type 3 (Homo sapiens) (UniProt P49682).
T1 sequence (whole entry): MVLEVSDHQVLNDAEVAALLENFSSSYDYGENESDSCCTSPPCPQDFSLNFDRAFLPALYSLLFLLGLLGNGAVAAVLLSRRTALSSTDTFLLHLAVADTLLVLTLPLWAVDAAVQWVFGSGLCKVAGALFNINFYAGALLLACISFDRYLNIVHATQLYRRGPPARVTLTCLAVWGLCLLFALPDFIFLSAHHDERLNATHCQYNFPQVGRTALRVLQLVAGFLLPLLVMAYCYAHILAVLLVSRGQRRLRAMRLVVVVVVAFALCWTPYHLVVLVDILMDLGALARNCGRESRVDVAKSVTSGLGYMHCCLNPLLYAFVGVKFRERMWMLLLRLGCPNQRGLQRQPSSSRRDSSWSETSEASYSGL
The data set is described as follows: Positive allosteric modulation of human CXCR3 expressed in HEK293T cell membranes after 30 mins by [35S]GTPgammaS incorporation assay relative to CXCL11. Format: functional. The note with it: HEK-293T. Put shortly:
(§1)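 Membranes from HEK293 cells stably expressing CXCR3 (30 µg/mL protein) in 20 mM HEPES, 10 mM MgCl2, 100 mM NaCl, 100 mg/L saponin, pH 7.4. Compound plus 1 µM GDP preincubated 30 min at 37 °C, then 0.10 nM [35S]GTPγS added for 30 min at 37 °C. Filtered on GF/B and counted. Efficacy expressed as % of CXCL11. Three experiments in triplicate, pEC50 by nonlinear regression.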
(In general: GTPγS resists hydrolysis and so accumulates on activated G proteins.)

Data set [2] has as its target T1, C-X-C chemokine receptor type 3 (Homo sapiens). Briefly: Positive allosteric modulation of ProLink1-tagged wild type CXCR3 (unknown origin) expressed in HEK293T cells assessed as beta-arrestin-2 recruitment at 10 uM incubated for 4 hrs by chemiluminescence-based microplate reader method. In kind it is cell-based. The note with it: HEK-293T. Put shortly:
(§2)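 HEK293 cells stably expressing β-gal enzyme acceptor, transiently transfected with PK1- or PK2-tagged wild-type CXCR3, 2000 cells/well, grown overnight at 37 °C. Compounds or CXCL11 in PBS pH 7.4 with 0.20% BSA added for 4 h. Detection mix 60 min at room temperature, then chemiluminescence read. Efficacy expressed as % of CXCL11 effect. Two to three experiments in triplicate.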
(Arrestin recruitment assays detect the binding of arrestin to an activated receptor.)

A short description of data set [3]: Cytotoxicity against HEK293T cells expressing CXCR3 at 10 uM incubated overnight by ApoTox-Glo Triplex assay. In kind it is cell-based. The note with it: human, hek-293t. Put shortly:
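10,000 HEK293T cells stably expressing CXCR3 incubated overnight with compound at 10 µM. ApoTox-Glo triplex. Viability read by fluorescence at 400Ex/505Em (GF-AFC) and cytotoxicity at 485Ex/520Em (bis-AAF-R110), each after a 30 min reagent step. Caspase-3/7 luminescence then read after a further 30 min.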

Data set [4] deals with T1, C-X-C chemokine receptor type 3 (Homo sapiens). The data set is described as follows: Inhibition of CXCL11-mediated activation of human CXCR3 expressed in HEK cells. Format: cell-based. As to conditions: HEK293.
The target is the same in data set [5]. The data set is described as follows: Inhibition of CXCL10-mediated activation of human CXCR3 expressed in HEK cells. In kind it is cell-based. As to conditions: HEK293.
For data set [6] the target is unchanged. Briefly: Positive allosteric modulation of ProLink1-tagged wild type CXCR3 (unknown origin) expressed in HEK293T cells assessed as beta-arrestin-2 recruitment incubated for 4 hrs by chemiluminescence-based microplate reader method. The note with it: HEK-293T. Format: cell-based. Put shortly: as §2
Data set [7] has the same target. Briefly: Positive allosteric modulation of ProLink1-tagged wild type CXCR3 (unknown origin) expressed in HEK293T cells assessed as beta-arrestin-2 recruitment incubated for 4 hrs by chemiluminescence-based microplate reader method relative to CXCL11. In kind it is cell-based. The note with it: HEK-293T. Put shortly:
as §2

For data set [8] the target is unchanged. Briefly: Induction of C-terminal eGFP-tagged CXCR3 (unknown origin) internalization expressed in HEK293T cells at 1 to 10 uM after 60 mins by scanning laser confocal microscopy. As to conditions: HEK-293T. In kind it is cell-based. Put shortly: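 HEK293T cells transiently transfected with C-terminally eGFP-tagged CXCR3, moved to poly-L-lysine coverslips at 24 h. Two days post-transfection, treated 60 min at 37 °C with compound (10 µM and 1 µM) or 100 nM CXCL11. Fixed in 4% paraformaldehyde and imaged by confocal laser scanning microscopy.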

For data set [9] the target is unchanged. The data set is described as follows: Displacement of [125I]CXCL11 from human CXCR3 isoform 1 expressed in African green monkey COS7 cells after 3 hrs by liquid scintillation counting method. In kind it is cell-based. The note with it: COS-7. Put shortly:
(§3)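 Cells washed in 50 mM HEPES/5 g/L BSA and chilled 15 min at 4 °C. Ligands added, then 10-15 pM [125I]CXCL11 (Chloramine-T labelled, HPLC-purified). Incubation 3 h at 4 °C, washes, bound radioactivity read by liquid scintillation.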

The target is the same in data set [10]. The data set is described as follows: Displacement of [125I]CXCL11 from human CXCR3 isoform 1 expressed in African green monkey COS7 cells at 1 uM after 3 hrs by liquid scintillation counting method. Format: cell-based. As to conditions: COS-7. Put shortly: as §3
In general terms: Loss of bound radioactivity is the signal in a displacement assay; it reports binding, not function.

Data set [11] has the same target. Briefly: Positive allosteric modulation of CXCR3 (unknown origin) expressed in HEK293 cells assessed as induction of cell migration at 100 nM after 5 hrs by transwell migration assay relative to control. Format: cell-based. Put shortly:
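HEK293 cells transiently transfected with CXCR3 by calcium phosphate, used 48 h later, serum-starved. Compound placed in lower (source) chamber in 0.2% serum DMEM. Cells (1 × 10^5/well) in upper chamber, 5 h migration at 37 °C. Crystal-violet-stained migrated cells counted in 5 predefined areas and compared with buffer control.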

The target is the same in data set [12]. Briefly: Antagonist activity at CXCR3 (unknown origin) expressed in HEK293 cells assessed as inhibition of CXCL11-mediated cell migration after 5 hrs by transwell migration assay. Format: cell-based. Put shortly:
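CXCR3-transfected HEK293 cells (calcium phosphate, used 48 h post-transfection), serum-starved, pre-incubated 15 min with compound. Compound present in both upper chamber (1 × 10^5 cells/well, 0.2% serum DMEM) and lower chamber containing CXCL11. Migration 5 h at 37 °C. Migrated cells fixed in 3.7% formaldehyde, stained with crystal violet, counted in 5 predefined areas.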

Data set [13] shares this target. Briefly: Positive allosteric modulation of human CXCR3 expressed in HEK293T cell membranes after 30 mins by [35S]GTPgammaS incorporation assay. In kind it is functional. The note with it: HEK-293T. Put shortly:
as §1

For data set [14] the target is unchanged. Briefly: Positive allosteric modulation of ProLink2-tagged wild type CXCR3 (unknown origin) expressed in HEK293T cells assessed as beta-arrestin-2 recruitment incubated for 4 hrs by chemiluminescence-based microplate reader method relative to CXCL11. In kind it is cell-based. The note with it: HEK-293T. Put shortly: as §2
Data set [15] has the same target. The data set is described as follows: Induction of FLAG-tagged CXCR3 (unknown origin) internalization expressed in HEK293T cells at 10 uM after 60 mins by ELISA. In kind it is cell-based. The note with it: HEK-293T. Put shortly:
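FLAG-CXCR3-transfected HEK293T cells replated on poly-D-lysine. At 48 h, serum-free DMEM with compound (10 µM) or CXCL11 (100 nM) for 1 h at 37 °C. Cells fixed in 4% formaldehyde. Surface receptor detected with anti-FLAG antibody and peroxidase-conjugated anti-mouse IgG, o-phenylenediamine substrate, stopped with 1M H2SO4, absorbance at 492 nm.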

For data set [16] the target is unchanged. The data set is described as follows: Effect on CXCL11-induced beta-arrestin-2 recruitment to wild type CXCR3 (unknown origin) expressed in HEK293T cells at 10 to 1000 nM incubated for 4 hrs by chemiluminescence-based microplate reader method. In kind it is cell-based. As to conditions: HEK-293T.

Compound `CC(C)(C)OC(=O)NCCCC[C@H](NC(=O)[C@@H]1Cc2ccccc2CN1C(=O)CCC(=O)c1ccccc1)C(=O)NCC(c1ccccc1)c1ccccc1` yielded an Efficacy in data set [1] of 47%. The Activity in data set [2] is 70%.

For `COc1ccc(C(=O)CCC(=O)N2Cc3ccccc3C[C@H]2C(=O)NCCCC[C@H](NC(=O)OC(C)(C)C)C(=O)NCC(c2ccccc2)c2ccccc2)cc1`, the Efficacy in data set [1] was found to be 50%. The Activity entry in data set [3] is “Non-toxic”. The inhibition result in [4], in data set [5], in data set [9], in data set [10] and in [12] was “inactive” in each case. For the same compound, the pEC50 result in [6] was “inactive”. Besides, the Efficacy entry in data set [7] is “inactive”. In addition, in data set [8], the result was inactive. In addition, the fold change (FC) in [11] is 0.25.

On to `CC(C)(C)OC(=O)N[C@@H](CCCCNC(=O)[C@@H]1Cc2ccccc2CN1C(=O)CCC(=O)c1ccccc1)C(=O)NCC(c1ccccc1)c1ccccc1`, for which the pEC50 result in data set [13] was “inactive”. In data set [1], the Efficacy result is “inactive”. For the same compound, the Activity result in data set [3] is given as “Non-toxic”. The inhibition entry in [4], in [5], in [9], in [10] and in [12] was “inactive” throughout. Further, the Efficacy in [7] amounted to 30%; in data set [14] it was 66%. The result in data set [8] and in [15] was Active. In addition, the fold change (FC) in data set [11] worked out at 0.25. Further, the result in [16] was inactive.

As for `CC(C)(C)OC(=O)N[C@@H](CCCCNC(=O)[C@@H]1Cc2ccccc2CN1C(=O)CCC(=O)c1ccco1)C(=O)NCC(c1ccccc1)c1ccccc1`, the pEC50 entry in data set [13] and in [6] was “inactive” each time. The Efficacy entry in [1] and in data set [7] was “inactive” in each case. Further, the inhibition entry in data set [4] and in data set [5] was “inactive” in each case.

As to `CC(C)(C)OC(=O)N[C@@H](CCCCNC(=O)[C@@H]1Cc2ccccc2CN1C(=O)CCC(=O)c1cccs1)C(=O)NCC(c1ccccc1)c1ccccc1`, the pEC50 result in [13] and in [6] was “inactive” in each case. For the same compound, the Efficacy entry in [1] and in [7] was “inactive” each time. Moreover, the inhibition result in data set [4] and in data set [5] was “inactive” each time.
